High-throughput results (PubChem)
thrombin 1536: human alpha-thrombin inhibitors, primary screen, counter-screen for coagulation protease inhibitor project, biochemical, 1536-well, fluorogenic AMC substrate | actives 0.26% (n = 220,000) | Boc-VPR-AMC fluorogenic substrate cleavage | Prothrombin (Homo sapiens), P00734 | inhibition, % at 5 µM;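 active means inhibition at or above 40%; inactive means inhibition below 40%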;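 further: 0% = enzyme with no compound and 100% = wells without enzyme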
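Test system: human alpha-thrombin; medium: pH 7.5 Tris-saline with Tween 20; times: reaction at room temperature; signal: AMC fluorescence at 355 nm excitation and 460 nm emission; also added: Boc-VPR-AMC substrate, 15 µM final; dosing: one concentration per compound, 5 µM, with 0.2% DMSO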
PGE2 EP2 inh: human EP2 receptor antagonists, primary screen, TR-FRET cAMP, C6 glioma cells; Prostaglandin E2 receptor EP2 subtype (Homo sapiens), P43116; C6 glioma cells expressing human EP2; cells stimulated with saturating PGE2; inhibition, % at 25 µM; actives 0.52% (n = 260,000);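 active means percent inhibition above 40 after rounding to a whole number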;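 further: rat C6 glioma host cells with rolipram phosphodiesterase inhibitor present; the protocol text gives 20 µM as final concentration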
FXIa inh 1536: human FXIa protease inhibitors, primary screen, biochemical, 1536-well; Coagulation factor XI (Homo sapiens), P03951; purified FXIa, Boc-Glu-Ala-Arg-AMC fluorogenic substrate; inhibition, % at 5 µM; actives 0.14% (n = 220,000);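 active means inhibition of at least 40%; inactive means inhibition below 40%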;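 further: fluorescence of freed AMC excited at 355 nm; 0% = enzyme without compound and 100% = no enzyme blank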
Target sequence (P03951 19-387 limits assumed): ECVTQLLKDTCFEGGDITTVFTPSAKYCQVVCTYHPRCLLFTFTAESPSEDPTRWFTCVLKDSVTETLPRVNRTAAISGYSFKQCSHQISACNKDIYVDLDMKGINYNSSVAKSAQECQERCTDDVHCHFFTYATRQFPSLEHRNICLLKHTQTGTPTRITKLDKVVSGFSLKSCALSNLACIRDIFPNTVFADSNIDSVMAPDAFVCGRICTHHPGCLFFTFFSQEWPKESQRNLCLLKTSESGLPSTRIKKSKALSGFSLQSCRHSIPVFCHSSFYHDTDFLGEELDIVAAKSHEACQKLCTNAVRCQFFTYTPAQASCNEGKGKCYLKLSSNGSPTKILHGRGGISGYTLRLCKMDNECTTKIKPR
Target sequence (P03951 388-625 limits assumed): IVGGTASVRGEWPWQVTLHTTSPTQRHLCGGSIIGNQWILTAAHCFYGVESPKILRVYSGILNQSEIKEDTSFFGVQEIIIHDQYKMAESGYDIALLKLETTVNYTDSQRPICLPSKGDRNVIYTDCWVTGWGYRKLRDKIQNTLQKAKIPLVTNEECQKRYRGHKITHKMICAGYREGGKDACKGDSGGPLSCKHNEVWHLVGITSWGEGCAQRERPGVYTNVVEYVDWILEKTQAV
EP2 mod: EP2 receptor modulators, cAMP readout, primary screen, cell-based, HTRF cAMP, PGE2 stimulation. EP2-expressing cells, cAMP HTRF FRET, PGE2 co-stimulation. Prostaglandin E2 receptor EP2 subtype (Homo sapiens), P43116. actives 0.83% (n = 260,000). induction, % at 25 µM;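 active means compounds whose cAMP rise, as percent of the full-agonist control response, exceeds 60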;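 further: rat C6 glioma line stably carrying human EP2 under a CMV promoter; the protocol text gives 20 µM as final concentration; 100% = response of wells given 1 µM PGE2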
FXIIa inh: human FXIIa protease inhibitors, primary screen, biochemical, 1536-well. Coagulation factor XII (Homo sapiens), P00748. purified FXIIa, Boc-QGR-AMC fluorogenic substrate, 2 h. inhibition, % at 5 µM. actives 0.3% (n = 220,000). AID 800, 2007; in the data active means inhibition above about 40%;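 further: 0% = enzyme with no compound and 100% = blank without enzyme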
hK5 inh: human KLK5 protease inhibitors, primary screen, biochemical, 1536-well; Kallikrein-5 (Homo sapiens), Q9Y337; recombinant hK5, fluorogenic AMC substrate cleavage; inhibition, % at 5 µM; actives 0.59% (n = 210,000);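 active means inhibition of 40% or more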;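 further: 0% = enzyme controls without compound and 100% = no-enzyme blanks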
EP2 confirm: cAMP induction in EP2, EP4, beta2-AR and parental cells, confirmation, counter-screen for EP2 modulator project, cell-based, five parallel assays, C6 glioma, HEK293; actives 47% (n = 1,300); calls only at 20 µM (by protocol); cAMP HTRF induction; plus low (about EC15) PGE2 agonist; AID 1080, 2008; shares compounds with EP2 mod;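 active means cAMP induction above 50% in the main assay while under 30% in all four parallel counter assays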;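 further: rat C6 glioma cells stably expressing human EP2 receptor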
Numbers without * were called inactive; i = inactive; / = not tested or not shown; + = active, no number. This is a sample that favours compounds with a hit; in the whole collection about 2.1% have one here.

SMILES	thrombin 1536	PGE2 EP2 inh	FXIa inh 1536	EP2 mod	FXIIa inh	hK5 inh	EP2 confirm
CCc1nn(C(C)C(=O)O)c(=O)c2cc3ccsc3n12 (stereo not given)	/	3	/	8	/	/	/
CCOC(=O)c1c(/N=C/C2C(=O)CCCC2=O)sc2c1CCCC2	-1	3	-2	52	5	-6	i
Cc1ccc(C(=O)N2N=C(c3ccccc3)CC2(O)C(F)(F)F)o1 (stereo not given)	5	7	0	70*	7	4	i
O=C(NC1CCCCC1)C(c1ccccc1)N(Cc1cccs1)C(=O)c1csnn1 (stereo not given)	/	9	/	8	/	/	/
Cc1cccc(CN(CCCN2CCOCC2)Cc2ccc(C)o2)n1	/	3	/	-2	/	/	/
CCC(c1nnnn1C1CCCCC1)N(Cc1cc2cccc(C)c2[nH]c1=O)C1CCCCC1 (stereo not given)	/	7	/	17	/	/	/
CSc1nnc(CSCc2ccc(Cl)cc2Cl)n1-c1ccccc1	-5	5	-3	61*	11	-1	+
O=S1(=O)N=C(N(CCO)/N=C/C=C/c2ccccc2)c2ccccc21	-1	10	0	72*	5	-16	+
c1nc(Nc2ccc(N3CCOCC3)cc2)c2ccsc2n1	-3	8	4	0	7	2	/
Cc1cccc(CSc2ncnc3ccccc23)c1	-7	7	-4	71*	11	-8	i
COc1ccc(C(=O)COC(=O)C(CCSC)NS(=O)(=O)c2ccc(Cl)cc2)cc1 (stereo not given)	1	9	9	70*	16	-9	i
Cc1nn(-c2ccccc2)c2[nH]c(=O)c(CNc3ccc(F)c(Cl)c3)cc12	/	20	/	-22	/	/	/
Cn1cccc1/C=C1\CC(C(C)(C)C)C/C(=C\c2cccn2C)C1=O (stereo not given)	0	4	15	71*	12	-19	+
O=C(CSc1ncnc2c1oc1ccccc12)Nc1ccccc1C(F)(F)F	24	11	17	79*	18	47*	i
COc1ccccc1Nc1cc(C)nc2c(C)ccc([N+](=O)[O-])c12	0	4	10	80*	13	-6	+
O=C(CSc1nnc(Cc2ccccc2)n1Cc1ccco1)NC12CC3CC(CC(C3)C1)C2	-1	-3	-10	63*	8	-12	i
C=CCCCOc1ccc(C(=O)O)cc1	-6	11	-3	5	2	-1	/
Cc1sc(NC(=O)Cc2ccc3c(c2)OCO3)nc1-c1ccc2c(c1)CCN2C(=O)c1cccc(F)c1	-1	5	9	72*	13	-18	i
Cn1c(=O)c2c(nc(Oc3ccc4c(c3)OCO4)n2Cc2ccc(F)cc2)n(C)c1=O	-3	3	7	22	-8	-9	/
N#CCCSc1ncnc2c1oc1ccccc12	-5	9	2	66*	9	-6	i
CC(C)c1ccc(/C=N/NC(=O)CN(c2cccc(Cl)c2Cl)S(C)(=O)=O)cc1	-1	12	-9	-5	2	13	/
O=c1c2oc3ccccc3c2[nH]c(=S)n1-c1ccccc1	-5	13	6	71*	10	-6	i
C=CCN1C(=O)/C(=C/c2ccc(O)c(OC)c2)S/C1=N/c1nccs1	-4	6	0	70*	3	-20	+
Cc1oc2c(c1C(=O)O)C(=O)c1ccccc1C2=O	0	14	-1	-41	8	-3	/
O=c1[nH]nc(-c2cc3c(s2)CCCC3)o1	/	/	/	33	/	/	/
SMILES	thrombin 1536	PGE2 EP2 inh	FXIa inh 1536	EP2 mod	FXIIa inh	hK5 inh	EP2 confirm
CC(C)NC(=O)c1ccc2c(c1)N(CC#N)C(=O)C(C)(C)O2	/	5	/	-1	/	/	/
O=C(NC1CCSC1=O)c1ccccc1 (stereo not given)	-5	6	-6	31	6	-15	/
COc1ccc(O)c(CN[C@@H]2CCC(=O)N[C@H]2c2cc(F)cc(F)c2)c1	/	5	/	-44	/	/	/
COc1ccc2c(c1)C(O)CC1(CCN(CC(O)c3ccc4c(c3)CCCC4)CC1)O2 (stereo not given)	/	10	/	-78	/	/	/
Cc1cc(C)nc(N2CCN(CC(O)c3ccc4c(c3)CC(C)O4)CC2)n1 (stereo not given)	/	4	/	-61	/	/	/
CCn1ncc(Br)c1C(=O)Nc1sc2c(c1C(=O)OC)CCC2	/	39	/	/	/	/	/
C=CCn1c(-c2oc3nc(-c4ccccc4)cc(-c4ccccc4)c3c2N)n[nH]c1=S	-1	4	9	61*	7	-7	i
Cc1ccc(-n2nc3c(c2NC(=O)c2ccc(Br)o2)CSC3)c(C)c1	-2	5	-9	52	-3	-12	i
CCn1c(=NC(=O)c2ccc(S(=O)(=O)N3CCOCC3)cc2)sc2cccc(OC)c21	1	15	1	68*	12	-4	i
COc1ccc(-n2c(CNc3cccc(C(F)(F)F)c3)n[nH]c2=S)cc1	/	14	/	32	/	/	/
Cc1ccc(N/C(C(Cl)=C(Cl)Cl)=C(/Cl)[N+](=O)[O-])c(C)c1	2	10	5	73*	12	-16	+
Nc1nc(Nc2cccc(Cl)c2)nc(NCc2ccco2)c1[N+](=O)[O-]	-2	3	7	24	8	-4	/
Cc1cccc(NCc2nc3ccccc3n2Cc2ccccc2)c1	0	-1	-3	66*	2	5	i
Cc1ccccc1-n1c(SCC(=O)N2CCCC2)nnc1-c1ccccn1	3	11	1	66*	13	4	i
O=C(N/N=C/c1ccc[nH]1)c1ccccc1OCc1ccccc1Cl	-1	8	-1	66*	4	-2	+
CCOc1cc(C2C3=C(CCCC3=O)N(C)C3=C2C(=O)CCC3)cc(Cl)c1OCC	/	13	/	18	/	/	/
COc1ccc2[nH]c(=O)c(CN(Cc3cccs3)Cc3nnnn3C(C)(C)C)cc2c1	-6	8	-4	55	27	-31	/
CCc1c(C)nc2ccc(Br)cc2c1SCCC#N	-7	12	-5	65*	-5	-5	i
